In assay [1] the target is Aldo-keto reductase family 1 member B1 (Rattus norvegicus) (UniProt P07943). The experiment in a line: Inhibition of rat kidney NADPH-dependent aldose reductase assessed as DL-glyceraldehyde conversion to glycerol at 1 uM preincubated for 20 mins followed by NADPH addition measured after 5 mins by UV-Visible spectrophotometric analysis relative to control. The method in brief: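 Enzyme source: supernatant of rat kidney homogenized in ice-cold 50 mM potassium phosphate pH 7.4, centrifuged 12,000 rpm 30 min, stored at -80 °C. Assay mix: 0.1 M potassium phosphate pH 6.2, DL-glyceraldehyde, lithium sulphate, mercaptoethanol. Compound (1 µM in DMSO) preincubated with enzyme 20 min at 37 °C. Blank without NADPH incubated 5 min at 37 °C. NADPH added to start. A340 decrease read. %inhibition = 100-[T/C]×100.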

For assay [2] the target is unchanged. The experiment in a line: (§1) Inhibition of rat kidney NADPH-dependent aldose reductase assessed as DL-glyceraldehyde conversion to glycerol preincubated for 20 mins followed by NADPH addition measured after 5 mins by UV-Visible spectrophotometric analysis.
In assay [3] the target is Aldo-keto reductase family 1 member B1 (Rattus norvegicus, UniProt P07943). Described as §1.

Each structure is given as a SMILES string. pIC50: −log10 of the molar value. A value given as a limit tells only on which side of the number the result lay.

Usually inhibition stands for the change of the read-out against control, counted positive when it falls. As for `N#CC(=C\c1ccc(Cl)cc1)/C=C1\SC(=S)NC1=O`, the inhibition in assay [1] is less than 50%.

Regarding `CC(C)c1ccc(/C=C(C#N)/C=C2\SC(=S)N(CC(=O)O)C2=O)cc1`, the inhibition in assay [1] is less than 50%.

On to `COc1ccc(/C=C(C#N)/C=C2\SC(=S)NC2=O)cc1`, for which the inhibition in assay [1] was less than 50%.

For the molecule `N#CC(=C\c1ccc(Br)cc1)/C=C1\SC(=S)N(CC(=O)O)C1=O`, in assay [1], the inhibition was less than 50%.

The term pIC50 denotes the IC50 on a negative log10 scale, so that one unit is a factor of ten. In the case of `N#CC(=C\c1ccccc1)/C=C1\SC(=S)N(CC(=O)O)C1=O`, the inhibition in assay [1] is greater than 50%; in assay [2], “Dose-dependent effect”. For the same molecule, the pIC50 in assay [3] is 6.12.

As to `N#CC(=C\c1ccc(Br)cc1)/C=C1\SC(=S)N(c2ccc(C(=O)O)cc2)C1=O`, in assay [1], the inhibition was less than 50%.

For the molecule `Cc1ccc(/C=C(C#N)/C=C2\SC(=S)N(CC(=O)O)C2=O)cc1`, the inhibition in assay [1] is less than 50%.

Consider `CC(C)c1ccc(/C=C(C#N)/C=C2\SC(=S)N(c3ccc(C(=O)O)cc3)C2=O)cc1`, for which, in assay [1], the inhibition is less than 50%.

As to `N#CC(=C\c1cccc2ccccc12)/C=C1\SC(=S)N(c2ccc(C(=O)O)cc2)C1=O`, the inhibition in assay [1] is less than 50%.

Consider `COc1ccc(/C=C(C#N)/C=C2\SC(=S)N(CC(=O)O)C2=O)cc1`, for which, in assay [1], the inhibition was less than 50%.

As for `COc1ccc(/C=C(C#N)/C=C2\SC(=S)N(c3ccc(C(=O)O)cc3)C2=O)cc1`, the inhibition in assay [1] was less than 50%.

`Cc1ccc(/C=C(C#N)/C=C2\SC(=S)N(c3ccc(CC(=O)O)cc3)C2=O)cc1`: the inhibition in assay [1] is less than 50%.

Take `N#CC(=C\c1ccccc1)/C=C1\SC(=S)N(c2ccc(CC(=O)O)cc2)C1=O`: in assay [1], the inhibition is less than 50%.

Turning to `Cc1ccc(/C=C(C#N)/C=C2\SC(=S)N(c3ccc(C(=O)O)cc3)C2=O)cc1`, the inhibition in assay [1] was less than 50%.

On to `N#CC(=C\c1cccc2ccccc12)/C=C1\SC(=S)N(CC(=O)O)C1=O`, for which, in assay [1], the inhibition was less than 50%.

As for `CC(C)c1ccc(/C=C(C#N)/C=C2\SC(=S)NC2=O)cc1`, in assay [1], the inhibition was less than 50%.

Turning to `N#CC(=C\c1ccco1)/C=C1\SC(=S)N(CC(=O)O)C1=O`, the inhibition is greater than 50% in assay [1] and “Dose-dependent effect” in assay [2]. In addition, the pIC50 in assay [3] is 6.17.

Take `N#CC(=C\c1ccco1)/C=C1\SC(=S)N(c2ccc(C(=O)O)cc2)C1=O`: the inhibition in assay [1] is less than 50%.

As for `N#CC(=C\c1cccc2ccccc12)/C=C1\SC(=S)NC1=O`, the inhibition in assay [1] is less than 50%.

`N#CC(=C\c1ccc(Br)cc1)/C=C1\SC(=S)NC1=O`: the inhibition in assay [1] was less than 50%.

Take `CCc1ccc(/C=C(C#N)/C=C2\SC(=S)N(CC(=O)O)C2=O)cc1`: in assay [1], the inhibition is less than 50%.

For the molecule `N#CC(=C\c1ccco1)/C=C1\SC(=S)NC1=O`, the inhibition in assay [1] is less than 50%.

`CCc1ccc(/C=C(C#N)/C=C2\SC(=S)N(c3ccc(C(=O)O)cc3)C2=O)cc1`: the inhibition in assay [1] is less than 50%.

With `N#CC(=C\c1ccc(Cl)cc1)/C=C1\SC(=S)N(c2ccc(C(=O)O)cc2)C1=O`, the inhibition in assay [1] was less than 50%.

For the molecule `N#CC(=C\c1ccc(C(F)(F)F)cc1)/C=C1\SC(=S)N(CC(=O)O)C1=O`, the inhibition in assay [1] is less than 50%.

In the case of `N#CC(=C\c1cccs1)/C=C1\SC(=S)NC1=O`, the values for the inhibition in assay [1] and in assay [2] were greater than 50% and “Dose-dependent effect”, respectively. Further, the pIC50 in assay [3] was 6.07.

With `Cc1ccc(/C=C(C#N)/C=C2\SC(=S)NC2=O)cc1`, the inhibition in assay [1] was greater than 50%; in assay [2], “Dose-dependent effect”. Moreover, the pIC50 in assay [3] is 6.16.

`CCc1ccc(/C=C(C#N)/C=C2\SC(=S)N(c3ccc(CC(=O)O)cc3)C2=O)cc1`: the inhibition in assay [1] is less than 50%.

Consider `N#CC(=C\c1cccs1)/C=C1\SC(=S)N(CC(=O)O)C1=O`, for which the inhibition in assay [1] is less than 50%.

As to `N#CC(=C\c1cccs1)/C=C1\SC(=S)N(c2ccc(C(=O)O)cc2)C1=O`, the inhibition in assay [1] was less than 50%.

For `CCc1ccc(/C=C(C#N)/C=C2\SC(=S)NC2=O)cc1`, in assay [1], the inhibition is less than 50%.

Turning to `COc1ccc(/C=C(C#N)/C=C2\SC(=S)N(c3ccc(CC(=O)O)cc3)C2=O)cc1`, the inhibition in assay [1] is less than 50%.

As for `CC(C)c1ccc(/C=C(C#N)/C=C2\SC(=S)N(c3ccc(CC(=O)O)cc3)C2=O)cc1`, in assay [1], the inhibition is less than 50%.

As to `N#CC(=C\c1ccccc1)/C=C1\SC(=S)N(c2ccc(C(=O)O)cc2)C1=O`, the inhibition in assay [1] is greater than 50%; in assay [2], “Dose-dependent effect”. Besides, the negative logarithm of the IC50 (pIC50) in assay [3] is 6.66.

Regarding `N#CC(=C\c1ccc(F)cc1)/C=C1\SC(=S)N(c2ccc(C(=O)O)cc2)C1=O`, the inhibition in assay [1] was less than 50%.

For the molecule `N#CC(=C\c1ccc(F)cc1)/C=C1\SC(=S)N(CC(=O)O)C1=O`, the inhibition in assay [1] is less than 50%.

Take `N#CC(=C\c1ccc(F)cc1)/C=C1\SC(=S)NC1=O`: the inhibition in assay [1] is less than 50%.

Turning to `N#CC(=C\c1ccccc1)/C=C1\SC(=S)NC1=O`, the inhibition in assay [1] was less than 50%.

With `N#CC(=C\c1ccc(Cl)cc1)/C=C1\SC(=S)N(CC(=O)O)C1=O`, the inhibition in assay [1] was less than 50%.

The values are drawn from ChEMBL document CHEMBL3098068 (Eur J Med Chem, 2014).
